Laboratory results reported in BindingDB's records for doi:10.1016/j.bmc.2016.09.019 (Florida A&M University, 2016).

Key:
Histamine H1 receptor = Histamine H1 receptor (Homo sapiens, UniProt P35367); test: Displacement of [3H]-pyrilamine from human histamine H1 receptor by liquid scintillation counting method
Summary of the method: (§1)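 Binding assays run by the NIMH Psychoactive Drug Screening Program (PDSP) using its previously reported methods and radioligands. Affinity is given as Ki.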

[1] = target: 5-hydroxytryptamine receptor 7 (Homo sapiens, UniProt P34969); test: Displacement of [3H]-LSD from human 5-HT7 receptor by liquid scintillation counting method
Chain of 5-hydroxytryptamine receptor 7 (P34969 whole entry): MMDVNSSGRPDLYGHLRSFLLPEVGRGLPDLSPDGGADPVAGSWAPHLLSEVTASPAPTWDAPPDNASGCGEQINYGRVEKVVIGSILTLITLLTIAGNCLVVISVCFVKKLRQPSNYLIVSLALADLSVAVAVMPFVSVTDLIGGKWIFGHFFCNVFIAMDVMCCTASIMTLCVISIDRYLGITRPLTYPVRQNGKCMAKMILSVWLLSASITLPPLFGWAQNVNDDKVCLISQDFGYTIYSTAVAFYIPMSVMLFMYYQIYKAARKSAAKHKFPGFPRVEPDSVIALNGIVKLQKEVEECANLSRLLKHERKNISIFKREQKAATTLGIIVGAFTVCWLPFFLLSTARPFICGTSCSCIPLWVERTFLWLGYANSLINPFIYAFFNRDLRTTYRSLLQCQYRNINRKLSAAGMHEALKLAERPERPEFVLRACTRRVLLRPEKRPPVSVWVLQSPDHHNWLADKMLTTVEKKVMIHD

[2] = target: T1, 5-hydroxytryptamine receptor 2C (Homo sapiens, UniProt P28335); test: Displacement of [3H]-mesulergine from human 5-HT2C receptor by liquid scintillation counting method; summary of the method: as §1
T1 sequence (P28335 whole entry): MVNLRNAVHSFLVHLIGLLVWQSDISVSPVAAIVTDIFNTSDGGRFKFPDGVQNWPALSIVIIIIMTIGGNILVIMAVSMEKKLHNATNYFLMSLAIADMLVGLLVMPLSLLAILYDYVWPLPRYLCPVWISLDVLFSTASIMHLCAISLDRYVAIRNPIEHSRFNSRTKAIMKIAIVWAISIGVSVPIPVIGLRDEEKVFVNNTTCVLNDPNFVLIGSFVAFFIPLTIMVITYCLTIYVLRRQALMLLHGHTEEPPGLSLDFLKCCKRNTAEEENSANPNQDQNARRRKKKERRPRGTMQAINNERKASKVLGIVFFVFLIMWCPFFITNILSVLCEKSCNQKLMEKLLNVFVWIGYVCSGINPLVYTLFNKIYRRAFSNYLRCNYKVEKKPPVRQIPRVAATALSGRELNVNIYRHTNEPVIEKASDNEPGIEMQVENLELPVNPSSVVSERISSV

Chain of Histamine H1 receptor (P35367 whole entry): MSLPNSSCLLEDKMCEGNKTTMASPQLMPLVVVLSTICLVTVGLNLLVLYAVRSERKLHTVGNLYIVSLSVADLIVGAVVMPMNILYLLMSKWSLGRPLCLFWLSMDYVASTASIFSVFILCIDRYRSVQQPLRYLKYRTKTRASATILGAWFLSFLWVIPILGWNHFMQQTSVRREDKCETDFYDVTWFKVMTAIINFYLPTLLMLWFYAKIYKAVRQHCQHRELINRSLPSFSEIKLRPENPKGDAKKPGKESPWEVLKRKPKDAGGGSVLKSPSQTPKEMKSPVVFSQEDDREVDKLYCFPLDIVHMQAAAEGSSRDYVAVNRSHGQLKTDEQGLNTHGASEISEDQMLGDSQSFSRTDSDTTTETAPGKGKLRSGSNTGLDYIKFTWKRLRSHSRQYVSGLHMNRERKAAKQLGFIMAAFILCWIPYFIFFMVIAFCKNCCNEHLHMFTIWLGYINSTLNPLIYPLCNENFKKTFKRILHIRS

Clc1ccc(C(=[C][C][C]N2[C][C]c3ccccc3[C]2)c2ccc(Cl)cc2)cc1
Ki (Histamine H1 receptor): 1000 nM
Ki [1]: 501 nM
Ki [2]: 2040 nM
